Experimental data taken from ChEMBL document CHEMBL3580605, “Melampodium leucanthum, a source of cytotoxic sesquiterpenes with antimitotic activities” (J Nat Prod, 2015).
pIC50: −log10 of the molar value. The source made the active and inactive calls. The rule behind the calls is not given here.

Assays:
PC-3 [1] = assay: Growth inhibition of human PC3 cells by sulforhodamine B assay; assay type: functional, cell-based
In short: (§1)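 SRB assay. DU 145 cells were grown in IMEM with 10% FBS and gentamicin, PC-3 in RPMI 1640 with 10% FBS and gentamicin, and HeLa in BME with 10% FBS and gentamicin. Cytotoxicity was read as a fall in cell density below the density at the time of drug addition. Each concentration was tested in triplicate, n = 2–9 independent experiments. IC50 is the concentration giving 50% inhibition of proliferation versus vehicle control, interpolated from a 4-parameter nonlinear regression; mean ± SE.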

DU-145 [2] = assay: Growth inhibition of human DU145 cells by sulforhodamine B assay; assay type: functional, cell-based; in short: as §1
DU-145 [3] = assay: Selectivity index, ratio of IC50 for human PC3 cells to IC50 for human DU145 cells; assay type: functional
In short: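 Ratio of SRB IC50 values from PC-3 and DU 145 prostate cells, each measured by 4-parameter nonlinear regression of triplicate concentration-response data.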

HeLa [4] = assay: Inhibition of PLK1 protein accumulation in human HeLa cells at 10 uM by immunoblotting method; assay type: functional, cell-based
In short: (§2)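 HeLa and DU 145 cells were given vehicle, 100 nM BI 2536 or 10 µM test compounds. Lysed and immunoblotted for total PLK1 and phospho-Thr210-PLK1.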

HeLa [5] = assay: Induction of apoptosis in human HeLa cells assessed as increase in PARP cleavage at 10 uM after 24 hrs by immunoblotting method; assay type: functional, cell-based
In short: (§3)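 HeLa and DU 145 cells were given vehicle, BI2536 (100 nM) or test compounds (10 µM) for 24 h. Lysed with protease inhibitors; equal protein run on SDS-PAGE, transferred to PVDF, and probed for cleaved PARP (1:1000) with actin as loading control; ECL detection.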

SK-OV-3 [6] = assay: Growth inhibition of human SKOV3 cells by sulforhodamine B assay; assay type: functional, cell-based
In short: (§4)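 Isogenic ovarian pair: parental SK-OV-3 and its Pgp-expressing single-cell clone SK-OV-3/MDR-1-M6/6, tested by SRB assay. IC50 is interpolated from a 4-parameter nonlinear regression against vehicle control. Rr = IC50 in M6/6 divided by IC50 in SK-OV-3.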

[7] = biological target: Serine/threonine-protein kinase PLK1 (Homo sapiens) (UniProt P53350); assay: Inhibition of PLK1 Thr210 phosphorylation in human HeLa cells at 10 uM by immunoblotting method; assay type: cell-based; in short: as §2
Sequence of Serine/threonine-protein kinase PLK1 (Homo sapiens) (P53350 whole entry): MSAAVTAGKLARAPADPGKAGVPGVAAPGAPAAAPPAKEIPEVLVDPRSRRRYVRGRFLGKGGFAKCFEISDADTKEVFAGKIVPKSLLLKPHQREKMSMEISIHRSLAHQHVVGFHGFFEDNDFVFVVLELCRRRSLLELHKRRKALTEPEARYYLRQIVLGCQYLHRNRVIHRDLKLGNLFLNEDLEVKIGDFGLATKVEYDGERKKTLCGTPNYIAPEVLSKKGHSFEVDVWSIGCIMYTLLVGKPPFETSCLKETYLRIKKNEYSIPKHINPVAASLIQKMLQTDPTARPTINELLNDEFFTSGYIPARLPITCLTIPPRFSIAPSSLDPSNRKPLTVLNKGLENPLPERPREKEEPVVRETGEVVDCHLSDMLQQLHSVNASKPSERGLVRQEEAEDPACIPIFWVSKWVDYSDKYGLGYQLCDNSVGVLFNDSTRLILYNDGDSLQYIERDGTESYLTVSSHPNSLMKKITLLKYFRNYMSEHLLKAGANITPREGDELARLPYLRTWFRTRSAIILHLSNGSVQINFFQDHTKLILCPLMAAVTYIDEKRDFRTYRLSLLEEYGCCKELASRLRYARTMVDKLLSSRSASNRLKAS

DU-145 [8] = assay: Induction of apoptosis in human DU145 cells assessed as increase in PARP cleavage at 10 uM after 24 hrs by immunoblotting method; assay type: functional, cell-based; in short: as §3
HeLa [9] = assay: Induction of aberrant bipolar mitotic spindles in human HeLa cells at 7.5 uM incubated for 18 hrs by indirect immunofluorescence microscopy; assay type: functional, cell-based
In short: (§5)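 Cells adhered overnight on glass coverslips, then were treated for 18 h. They were fixed in cold methanol (4 °C, 5 min) and blocked with 10% bovine calf serum for 20 min. Stained with monoclonal anti-β-tubulin (1:400, 2 h, 37 °C), then FITC anti-mouse IgG (1:200, 1 h, 37 °C), and 0.1 µg/mL DAPI. Spindles scored by indirect immunofluorescence; BI2536 at 100 nM served as positive control.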

PC-3 [10] = assay: Induction of aberrant bipolar mitotic spindles in human PC3 cells at 7.5 uM incubated for 18 hrs by indirect immunofluorescence microscopy; assay type: functional, cell-based; in short: as §5
A10 = assay: Growth inhibition of rat A10 cells by sulforhodamine B assay; assay type: cell-based
PC-3 [11] = assay: Induction of monopolar mitotic spindles in human PC3 cells at 7.5 uM incubated for 18 hrs by indirect immunofluorescence microscopy; assay type: functional, cell-based; in short: as §5
DU-145 [12] = assay: Inhibition of colony formation of human DU145 cells incubated for 4 hrs followed by drug wash-out and measured after 14 days post drug wash-out by crystal violet staining based clonogenic assay; assay type: functional, cell-based
In short: (§6)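 300 DU 145 cells were allowed to adhere, then exposed to vehicle (0.5% DMSO final) or compound for 4 h. Washed with DPBS and regrown in fresh medium. Fixed and stained with 0.5% crystal violet in 10% methanol; colonies counted. Legend states 9 days, methods 14 days. One-way ANOVA with Dunnett's post-hoc test; n = 2–9 experiments.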

DU-145 [13] = assay: Inhibition of PLK1 protein accumulation in human DU145 cells at 10 uM by immunoblotting method; assay type: functional, cell-based; in short: as §2
HeLa [14] = assay: Induction of monopolar mitotic spindles in human HeLa cells at 7.5 uM incubated for 18 hrs by indirect immunofluorescence microscopy; assay type: functional, cell-based; in short: as §5
SK-OV-3 [15] = assay: Resistance index, ratio of IC50 for human SKOV3-MDR1-M6/6 cells to IC50 for human SKOV3 cells; assay type: functional; in short: as §4
HeLa [16] = assay: Growth inhibition of human HeLa cells by sulforhodamine B assay; assay type: functional, cell-based; in short: as §1
SK-OV-3 [17] = assay: Growth inhibition of human SKOV3-MDR1-M6/6 cells by sulforhodamine B assay; assay type: functional, cell-based; in short: as §4
Tubulin (Sus scrofa) [18] = biological target: T1, Tubulin (Sus scrofa) (UniProt P02554+P02550); assay: Inhibition of porcine tubulin polymerization at 10 uM incubated for 1 hr by turbidimetry; assay type: protein assay
T1 sequence (P02550 whole entry, looked up): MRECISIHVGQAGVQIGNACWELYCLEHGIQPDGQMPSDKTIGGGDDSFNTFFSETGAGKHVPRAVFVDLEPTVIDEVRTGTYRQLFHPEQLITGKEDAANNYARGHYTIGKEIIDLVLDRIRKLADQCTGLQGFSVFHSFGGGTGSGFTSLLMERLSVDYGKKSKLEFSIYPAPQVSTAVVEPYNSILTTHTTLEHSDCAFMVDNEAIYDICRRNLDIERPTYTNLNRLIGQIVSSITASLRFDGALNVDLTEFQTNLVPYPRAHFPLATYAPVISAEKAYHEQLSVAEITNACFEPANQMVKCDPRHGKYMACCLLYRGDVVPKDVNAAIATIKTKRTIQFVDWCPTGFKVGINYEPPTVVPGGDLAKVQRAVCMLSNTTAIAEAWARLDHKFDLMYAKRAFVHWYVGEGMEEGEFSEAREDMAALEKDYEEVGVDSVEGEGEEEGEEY
T1 sequence (P02554 whole entry, looked up): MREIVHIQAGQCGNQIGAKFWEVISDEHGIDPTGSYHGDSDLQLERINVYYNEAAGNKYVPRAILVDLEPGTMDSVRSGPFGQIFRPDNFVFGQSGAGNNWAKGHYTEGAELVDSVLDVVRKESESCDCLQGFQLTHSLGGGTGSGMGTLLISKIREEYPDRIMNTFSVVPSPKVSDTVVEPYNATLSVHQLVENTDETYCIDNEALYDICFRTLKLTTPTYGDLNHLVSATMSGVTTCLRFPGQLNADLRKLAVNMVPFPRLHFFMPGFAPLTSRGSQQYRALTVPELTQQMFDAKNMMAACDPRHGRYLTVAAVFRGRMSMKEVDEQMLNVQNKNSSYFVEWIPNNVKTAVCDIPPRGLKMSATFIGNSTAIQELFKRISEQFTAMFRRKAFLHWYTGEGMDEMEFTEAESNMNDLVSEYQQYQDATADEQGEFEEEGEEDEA

[19] = biological target: Serine/threonine-protein kinase PLK1 (Homo sapiens) (UniProt P53350); assay: Inhibition of PLK1 Thr210 phosphorylation in human DU145 cells at 10 uM by immunoblotting method; assay type: cell-based; conditions: DU-145; in short: as §2
PC-3 [20] = assay: Induction of monopolar mitotic spindles in human PC3 cells at 25 uM incubated for 18 hrs by indirect immunofluorescence microscopy; assay type: functional, cell-based; in short: as §5
HeLa [21] = assay: Induction of monopolar mitotic spindles in human HeLa cells at 25 uM incubated for 18 hrs by indirect immunofluorescence microscopy; assay type: functional, cell-based; in short: as §5
PC-3 [22] = assay: Induction of aberrant bipolar mitotic spindles in human PC3 cells at 25 uM incubated for 18 hrs by indirect immunofluorescence microscopy; assay type: functional, cell-based; in short: as §5
HeLa [23] = assay: Induction of aberrant bipolar mitotic spindles in human HeLa cells at 25 uM incubated for 18 hrs by indirect immunofluorescence microscopy; assay type: functional, cell-based; in short: as §5
DU-145 [24] = assay: Inhibition of colony formation of human DU145 cells at 5 to 20 uM incubated for 4 hrs followed by drug wash-out and measured after 9 days post drug wash-out by crystal violet staining based clonogenic assay; assay type: functional, cell-based; in short: as §6
DU-145 [25] = assay: Inhibition of PLK1 protein accumulation in human DU145 cells at 100 nM by immunoblotting method; assay type: functional, cell-based; in short: as §2
HeLa [26] = assay: Induction of monopolar mitotic spindles in human HeLa cells at 100 nM incubated for 18 hrs by indirect immunofluorescence microscopy; assay type: functional, cell-based; in short: as §5
HeLa [27] = assay: Induction of apoptosis in human HeLa cells assessed as increase in PARP cleavage at 100 nM after 24 hrs by immunoblotting method; assay type: functional, cell-based; in short: as §3
PC-3 [28] = assay: Induction of monopolar mitotic spindles in human PC3 cells at 100 nM incubated for 18 hrs by indirect immunofluorescence microscopy; assay type: functional, cell-based; in short: as §5
DU-145 [29] = assay: Induction of apoptosis in human DU145 cells assessed as increase in PARP cleavage at 100 nM after 24 hrs by immunoblotting method; assay type: functional, cell-based; in short: as §3
HeLa [30] = assay: Inhibition of PLK1 protein accumulation in human HeLa cells at 100 nM by immunoblotting method; assay type: functional, cell-based; in short: as §2
Tubulin (Sus scrofa) [31] = biological target: T1, Tubulin (Sus scrofa); assay: Inhibition of porcine tubulin polymerization at 10 to 100 uM incubated for 1 hr by turbidimetry; assay type: protein assay
PC-3 [32] = assay: Induction of aberrant bipolar mitotic spindles in human PC3 cells at 10 uM incubated for 18 hrs by indirect immunofluorescence microscopy; assay type: functional, cell-based; in short: as §5
PC-3 [33] = assay: Induction of cell cycle arrest in human PC3 cells at 1.5 uM to 5 uM incubated for 18 hrs by flow cytometry method; assay type: functional, cell-based
In short: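 PC-3 cells were treated with vehicle (DMSO) or compound for 18 h. Stained with Krishan's reagent (propidium iodide), and DNA content read by flow cytometry for cell cycle distribution.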

PC-3 [34] = assay: Induction of monopolar mitotic spindles in human PC3 cells at 10 uM incubated for 18 hrs by indirect immunofluorescence microscopy; assay type: functional, cell-based; in short: as §5
HeLa [35] = assay: Induction of monopolar mitotic spindles in human HeLa cells at 10 uM incubated for 18 hrs by indirect immunofluorescence microscopy; assay type: functional, cell-based; in short: as §5
HeLa [36] = assay: Induction of aberrant bipolar mitotic spindles in human HeLa cells at 10 uM incubated for 18 hrs by indirect immunofluorescence microscopy; assay type: functional, cell-based; in short: as §5

Compound	pIC50 (PC-3 [1])	pIC50 (DU-145 [2])	inhibition (HeLa [4])	Activity (HeLa [5])	pIC50 (SK-OV-3 [6])	inhibition [7]	Activity (DU-145 [8])	pIC50 (A10)	inhibition (DU-145 [12])	inhibition (DU-145 [13])	Ratio IC50 (SK-OV-3 [15])	pIC50 (HeLa [16])	pIC50 (SK-OV-3 [17])	inhibition (Tubulin (Sus scrofa) [18])	inhibition [19]	further results
C=C1C(=O)O[C@H]2[C@H]1[C@H](OC(=O)[C@@]1(C)O[C@H]1C)[C@@H](OC(C)=O)[C@@]1(C(=O)OC)C=CC=C(C)[C@H]21	6.17	6.74	–	–	–	–	–	–	–	–	–	–	–	–	–	Ratio IC50 (DU-145 [3]): 3.7
C=C1C(=O)O[C@H]2[C@H]1[C@H](OC(=O)[C@@]1(C)O[C@H]1C)[C@H](OC(C)=O)/C(C(=O)OC)=C\[C@H]1O[C@H]1[C@]1(C)O[C@H]21	5.51	5.59	inactive	Active	6.09	inactive	Active	5.96	Dose-dependent effect	inactive	2.4	5.72	5.70	Active	inactive	Activity (HeLa [9]): Active; Activity (PC-3 [10]): Active; Activity (PC-3 [11]): Active; Activity (HeLa [14]): Active
C=C1C(=O)O[C@H]2[C@H]1[C@H](OC(=O)[C@@]1(C)O[C@H]1C)[C@H](OC(C)=O)/C(C(=O)OC)=C\C[C@@H](O)[C@]1(C)O[C@H]21	5.06	5.23	inactive	Active	5.77	inactive	Active	5.52	Dose-dependent effect	inactive	2.6	5.42	5.36	Active	inactive	Activity (PC-3 [20]): Active; Activity (HeLa [21]): Active; Activity (PC-3 [22]): Active; Activity (HeLa [23]): Active; inhibition (DU-145 [24]): Active
CC[C@@H]1C(=O)N(C)c2cnc(Nc3ccc(C(=O)NC4CCN(C)CC4)cc3OC)nc2N1C1CCCC1	–	–	–	–	–	–	–	–	–	–	–	–	–	–	–	inhibition (DU-145 [25]): Active; Activity (HeLa [26]): Active; Activity (HeLa [27]): Active; Activity (PC-3 [28]): Active; Activity (DU-145 [29]): Active; inhibition (HeLa [30]): Active
CC(=O)O[C@H]1C(=O)[C@@]2(C)[C@H]([C@H](OC(=O)c3ccccc3)[C@]3(O)C[C@H](OC(=O)[C@H](O)[C@@H](NC(=O)c4ccccc4)c4ccccc4)C(C)=C1C3(C)C)[C@]1(OC(C)=O)CO[C@@H]1C[C@@H]2O [PACLITAXEL]	7.40	8.40	–	–	8.21	–	–	–	–	–	162.9	8.46	6.00	–	–	–
C=C1C(=O)O[C@H]2[C@H]1[C@H](OC(=O)[C@@]1(C)O[C@H]1C)[C@H](OC(C)=O)/C(C(=O)OC)=C\C=C/[C@]1(C)O[C@H]21	5.77	5.74	inactive	Active	6.24	inactive	Active	5.77	Dose-dependent effect	inactive	2.5	5.77	5.85	–	inactive	inhibition (Tubulin (Sus scrofa) [31]): Active; Activity (PC-3 [32]): Active; Activity (PC-3 [33]): inactive; Activity (PC-3 [34]): Active; Activity (HeLa [35]): Active; Activity (HeLa [36]): Active
